Hits are enriched below; roughly 6.4% of the tested compounds scored in any of these assays.
MPTP block = blocks calcium-induced mitochondrial swelling | inhibition, % at 10 µM | isolated mouse mitochondria, Ca2+ swelling absorbance, 30 min | 360,000 tested, 1.4% active;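 active means inhibition of 50% or more, scaled per plate between neutral and stimulator controls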
EBV gp42 inh = blocks Epstein-Barr virus glycoprotein 42 binding; Q1HVG2; Fluorescence polarization binding assay, mP read-out; inhibition, % (tested at 21.74 µM); 220,000 tested, 0.42% active; in the data active means inhibition above about 50%
Target sequence (Q1HVG2 whole entry, looked up): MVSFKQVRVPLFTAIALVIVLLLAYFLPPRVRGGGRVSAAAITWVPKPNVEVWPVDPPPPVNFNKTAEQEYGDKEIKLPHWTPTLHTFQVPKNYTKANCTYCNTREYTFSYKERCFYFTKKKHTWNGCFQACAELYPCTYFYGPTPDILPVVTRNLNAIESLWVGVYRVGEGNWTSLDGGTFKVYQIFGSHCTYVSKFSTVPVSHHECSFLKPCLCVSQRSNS
NR3A LBD binder = modulates the human NR3A ligand-binding domain; AID 1259313; 340,000 tested, 2.5% active; NR3A LBD differential scanning fluorimetry, Tm shift; 0% = protein alone, 100% = glycine-bound protein; Tm shift relative to glycine control, % at 25 µM;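 active means melting temperature shift of at least 10% of the positive control shift, at one fixed dose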
Tb MetRS inh = Trypanosoma brucei MetRS inhibition. 360,000 tested, 0.4% active. purified T. brucei MetRS, ATP depletion, Kinase-Glo luminescence. inhibition, % at 11.9 µM. AID 624268;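 active means inhibition above a per-plate cutoff of the control wells' mean inhibition plus 3 SD, cut at about 5.5% in these data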
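Test system: purified T. brucei MetRS enzyme. Also added: ATP, methionine and E. coli bulk tRNA substrates. Compound: 11.9 µM single point. Schedule: 15 min enzyme-compound preincubation, 2 h reaction, 10 min detection, 25 °C. Signal: luciferase luminescence of residual ATP, Kinase-Glo. Evaluation: percent inhibition versus plate control medians. Controls: DMSO wells, low control.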
CHOP inh = blocks CHOP induction under ER stress. inhibition, % at 10 µM. CHO-K1 CHOP-promoter luciferase, tunicamycin-induced, 15-18 h. 220,000 tested, 3.8% active;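 active means compounds that reduced the stress-induced luciferase reporter signal by more than about 70% of percent inhibition, limit read from the data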
WT yeast gro inh = growth inhibition of WT yeast, mitochondrial fusion screen. mitochondrial fusion phenotypic screen, WT strain. AID 1362. inhibition, % at 10 µM. 190,000 tested, 2.1% active; in the data active means inhibition above about 58%; tested in S. cerevisiae
Numbers stand for hits; - = inactive; . = no result given.

SMILES	MPTP block	EBV gp42 inh	NR3A LBD binder	Tb MetRS inh	CHOP inh	WT yeast gro inh
O=C(c1cc2cc(Br)cc(Br)c2oc1=O)N1CCCC1	-	-	-	-	-	-
Cc1nnc(N2C(=O)C(O)=C(C(=O)c3ccco3)C2c2ccc(C(C)C)cc2)s1 (stereo not given)	-	72.1	-	-	-	-
Cc1[nH]n(-c2ccccc2)c(=O)c1C=NCCc1ccccc1	-	-	-	-	-	-
CC(C)CC1(C)NC(=O)NC1=O (stereo not given)	-	-	11	-	-	-
Cc1cc2oc3ccc(NCCCN4CCOCC4)cc3c(=O)c2cc1C	-	.	-	-	.	.
COc1cc(-c2nn3c(-c4cccnc4)nnc3s2)cc(OC)c1OC	-	-	-	-	-	-
CCCC1(CCC)NC(=O)N(CC(=O)Nc2cccc(OC)c2)C1=O	-	-	-	-	-	63.8
N#CC(Nc1ccccc1)c1ccccc1OCc1ccccc1 (stereo not given)	-	-	-	-	88.7	.
O=C1Nc2ccc(Br)cc2/C1=C/C(=O)c1ccccc1	-	.	-	-	.	.
Cc1ccc(Cn2c(C(CO)Nc3nc(-c4ccc(Cl)c([N+](=O)[O-])c4)cs3)nc3ccccc32)cc1 (stereo not given)	-	.	26	-	.	.
CC(C)(C)CC(C)(C)c1ccc(O)c(CN2CCN(CCC#N)CC2)c1	-	-	-	-	73.5	-
COc1ccc(OC)c(S(=O)(=O)N2CCCc3ccccc32)c1	-	-	-	-	-	-
CC(=O)c1cc(-c2ccccc2)n(CC(=O)Nc2cc(C)cc(C)c2)c1C	-	-	-	-	94	-
CCCCC(=O)OCC(=O)Nc1ccc(OC(F)F)cc1	-	-	13.1	-	-	-
COc1ccc2[nH]c(=O)c(CN(Cc3ccccc3)C(=S)NCC3CCCO3)cc2c1 (stereo not given)	-	-	-	-	-	-
Cc1ccc(NC(=S)NNC(=O)Nc2ccccc2)cc1	-	-	-	-	-	-
COc1ccc(NC(=O)C#Cc2ccccc2)cc1	-	.	10	-	.	.
CSc1nc(N)nc(SCC(=O)C(C)(C)C)c1C#N	-	-	-	-	-	-
CCc1ccc2c(CN3CCc4ccccc43)cc(=O)oc2c1	-	-	-	-	-	-
O=C(c1ccc(-n2cncn2)c([N+](=O)[O-])c1)N1CCN(S(=O)(=O)c2ccc(Br)cc2)CC1	-	.	-	-	.	.
CCOc1cc(/C=C2/NC(=O)N(CC(=O)Nc3cccc(C)c3)C2=O)ccc1OC	-	-	-	-	90	-
Cc1ccc(-c2csc3ncnc(SCC(=O)Nc4nnc(C)s4)c23)cc1	-	-	-	-	74	-
Cc1cc(/C=C2/C(=N)N3C(=NC2=O)SN=C3S(C)(=O)=O)c(C)n1-c1ccc(F)cc1	-	-	-	-	-	-
Cn1c(NC(=O)/C=C/c2ccc(Cl)c(Cl)c2)cc(=O)n(C)c1=O	-	-	16	-	-	-
Cc1oc2c(c1C(=O)c1ccc(Cl)cc1)C(=O)C(=O)c1ccccc1-2	-	-	-	-	-	80
SMILES	MPTP block	EBV gp42 inh	NR3A LBD binder	Tb MetRS inh	CHOP inh	WT yeast gro inh
COc1ccc(OCC(=O)Nc2cccc3ncccc23)cc1	-	-	-	-	-	-
COc1ccc(NC(=O)CC2C(=O)N(c3cccc(OC)c3)C(=O)N2C(C)C)cc1 (stereo not given)	-	-	-	-	-	-
CCCCCCCCCC(=O)N1CCN(c2cc3c(cc2F)c(=O)c(C(=O)O)cn3CC)CC1	-	.	-	-	.	.
S=C(Nc1cccc2ccccc12)NC1CCCCC1	-	-	-	-	-	75
O=[N+]([O-])c1nn(-c2ccc3c(c2)OCCO3)n(O)c1=Nc1ccccc1	-	-	-	-	88	-
CC(=O)OC1C(N2CCCCC2)c2c(ccc(/C=C/C(=O)N3CCCCC3)c2O)OC1(C)C (stereo not given)	-	-	-	-	77	-
CNC(=O)Cc1csc2ccc(C)cc12	-	-	14	-	-	.
O=C(Cn1c(COc2ccccc2)nc2ccccc21)Nc1cccc(Cl)c1	-	-	-	-	78	-
CC(C)c1ccc(-c2nc(N3CCCC3)nc3n[nH]c(N)c23)cc1	-	-	-	-	-	-
CCC(=O)Nc1ccc2ccccc2c1	-	-	-	-	-	-

Screens: PubChem, several laboratories
